{"source": "ChEMBL document CHEMBL1134348", "about": "“Novel glucocorticoid antedrugs possessing a 17beta-(gamma-lactone) ring” (J Med Chem, 2001)", "key": {"[1]": {"test": "% stability in human plasma after 60 minutes.", "format": "ADME, organism-based", "settings": "plasma, read-out: Stability", "outline": "(§1)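 Pooled heparinized plasma from 4 volunteers was incubated at 37 °C with test compound at a final concentration of 30 ug/mL, with DMSO-only controls. The reaction was stopped with 2 M citric acid at 10 and 60 min, with a zero-time sample. Supernatants were analysed by reversed-phase HPLC at 240 nm against an internal standard, in duplicate, and reported as % compound remaining.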"}, "Rattus norvegicus [2]": {"test_system": "Rattus norvegicus", "test": "Inhibition of rat ear edema as percentage change in mean weight (56.03 +/- 1.41 mg) from control group of 55.67+/-1.22 mg at 1.56 ug dose", "format": "functional"}, "Rattus norvegicus [3]": {"test_system": "Rattus norvegicus", "test": "Inhibition of rat ear edema as percentage change in mean weight (44.05+/-1.18 mg) from control group of 55.67+/-1.22 mg at 100 ug dose", "format": "functional"}, "[4]": {"test": "% stability in krebs buffer after 60 minutes.", "format": "physicochemical", "settings": "Krebs buffer; read-out: Stability", "outline": "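Test compound, at a final concentration of 30 ug/mL, was spiked into Krebs buffer at 37 °C for 60 min, then quenched with 2 M citric acid. Supernatant was analysed by reversed-phase HPLC with UV detection at 240 nm and an internal standard, in duplicate. The read-out was % compound remaining.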"}, "Rattus norvegicus [5]": {"test_system": "Rattus norvegicus", "test": "Inhibition of rat ear edema as percentage change in mean weight (50.65 +/- 1.18 mg) from control group of 55.67+/-1.22 mg at 25 ug dose", "format": "functional"}, "[6]": {"test": "% stability in human plasma after 10 minutes.", "format": "ADME, organism-based", "settings": "plasma, read-out: Stability", "outline": "as §1"}, "[7]": {"test": "half life in human plasma.", "format": "ADME, organism-based", "outline": "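Pooled heparinised plasma from 4 volunteers, stored at −20 °C; compound spiked to final 30 ug/mL at 37 °C. Half-life taken from additional time points in this incubation; reaction stopped with 2 M citric acid, samples frozen overnight and centrifuged. Supernatant analysed by reverse-phase HPLC with UV at 240 nm, internal standard dexamethasone or hydrocortisone; duplicates.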"}, "Rattus norvegicus [8]": {"test_system": "Rattus norvegicus", "test": "Inhibition of rat ear edema as percentage change in mean weight (54.86 +/- 1.35 mg) from control group of 55.67+/-1.22 mg at 6.25 ug dose", "format": "functional"}}}
{"molecule": "CC1(C)O[C@@H]2CC3C4C[C@H](F)C5=CC(=O)C=C[C@]5(C)[C@@]4(F)[C@@H](O)C[C@]3(C)[C@]2(SC2CCOC2=O)O1", "note": "(stereo partly drawn)", "values": [{"measurement": "remaining at 1 h", "setting": "[1]", "value": 0, "unit": "%"}, {"measurement": "Decrease", "setting": "Rattus norvegicus [2]", "value": 0, "unit": "%"}, {"measurement": "Decrease", "setting": "Rattus norvegicus [3]", "value": 20.9, "unit": "%"}, {"measurement": "remaining at 1 h", "setting": "[4]", "value": 74, "unit": "%"}, {"measurement": "Decrease", "setting": "Rattus norvegicus [5]", "value": 9.01, "unit": "%"}, {"measurement": "remaining at 10 min", "setting": "[6]", "value": 24, "unit": "%"}, {"measurement": "half-life", "setting": "[7]", "value": 4, "unit": "min"}, {"measurement": "Decrease", "setting": "Rattus norvegicus [8]", "value": 1.46, "unit": "%"}]}
